Measurements taken from ChEMBL document CHEMBL4813946, “Discovery of novel 4-azaaryl-N-phenylpyrimidin-2-amine derivatives as potent and selective FLT3 inhibitors for acute myeloid leukaemia with FLT3 mutations” (Eur J Med Chem, 2021).
The source made the active and inactive calls. The calls are words filed in the database; no cut-off is given here.

Experiments:
MV4-11 [1] = experiment: Induction of apoptosis in human MV4-11 cells assessed as viable cells at 10 x GI50 concentration incubated for 48 hrs by annexin V-FITC and propidium iodide staining based flow cytometry (reference value: 91.87 %); format: functional
U-937 [2] = experiment: Antiproliferative activity against human U-937 cells harboring wild type/low FLT3 assessed as reduction in cell viability after 72 hrs by resazurin assay; format: functional
Summary of the method: (§1)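 Cells seeded and pre-incubated 24 h at 37 °C, 5% CO2, then given a five-fold dilution series of compound (from 10 mM DMSO stock) in medium, in triplicate. Resazurin added after 72 h exposure, 4 h in dark at 37 °C. Fluorescence read at 570/585 nm, normalised to DMSO vehicle. GI50 by non-linear regression; mean ± SD of at least two replicates.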

K562 = experiment: Antiproliferative activity against human K562 cells harboring FLT3 knockout gene assessed as reduction in cell viability after 72 hrs by resazurin assay; format: functional; summary of the method: as §1
U-937 [3] = experiment: Induction of apoptosis in human U937 cells assessed as necrotic cells at 1 x GI50 concentration incubated for 48 hrs by annexin V-FITC staining based flow cytometry (reference value: 1.16 %); format: functional
MV4-11 [4] = experiment: Induction of apoptosis in human MV4-11 cells assessed as necrotic cells at 1 x GI50 concentration incubated for 48 hrs by annexin V-FITC and propidium iodide staining based flow cytometry (reference value: 0.45 %); format: functional
U-937 [5] = experiment: Induction of apoptosis in human U937 cells assessed as viable cells at 10 x GI50 concentration incubated for 48 hrs by annexin V-FITC staining based flow cytometry (reference value: 86.25 %); format: functional
[6] = target: Receptor-type tyrosine-protein kinase FLT3 (Homo sapiens, UniProt P36888, ITD); experiment: Inhibition of FLT3 ITD mutant (unknown origin) using Glu/Tyr peptide substrate incubated for 80 mins measured after 40 mins incubation under dark by ADP-glo based luminescence assay
Receptor-type tyrosine-protein kinase FLT3, sequence (P36888 whole entry, looked up, stated change not applied): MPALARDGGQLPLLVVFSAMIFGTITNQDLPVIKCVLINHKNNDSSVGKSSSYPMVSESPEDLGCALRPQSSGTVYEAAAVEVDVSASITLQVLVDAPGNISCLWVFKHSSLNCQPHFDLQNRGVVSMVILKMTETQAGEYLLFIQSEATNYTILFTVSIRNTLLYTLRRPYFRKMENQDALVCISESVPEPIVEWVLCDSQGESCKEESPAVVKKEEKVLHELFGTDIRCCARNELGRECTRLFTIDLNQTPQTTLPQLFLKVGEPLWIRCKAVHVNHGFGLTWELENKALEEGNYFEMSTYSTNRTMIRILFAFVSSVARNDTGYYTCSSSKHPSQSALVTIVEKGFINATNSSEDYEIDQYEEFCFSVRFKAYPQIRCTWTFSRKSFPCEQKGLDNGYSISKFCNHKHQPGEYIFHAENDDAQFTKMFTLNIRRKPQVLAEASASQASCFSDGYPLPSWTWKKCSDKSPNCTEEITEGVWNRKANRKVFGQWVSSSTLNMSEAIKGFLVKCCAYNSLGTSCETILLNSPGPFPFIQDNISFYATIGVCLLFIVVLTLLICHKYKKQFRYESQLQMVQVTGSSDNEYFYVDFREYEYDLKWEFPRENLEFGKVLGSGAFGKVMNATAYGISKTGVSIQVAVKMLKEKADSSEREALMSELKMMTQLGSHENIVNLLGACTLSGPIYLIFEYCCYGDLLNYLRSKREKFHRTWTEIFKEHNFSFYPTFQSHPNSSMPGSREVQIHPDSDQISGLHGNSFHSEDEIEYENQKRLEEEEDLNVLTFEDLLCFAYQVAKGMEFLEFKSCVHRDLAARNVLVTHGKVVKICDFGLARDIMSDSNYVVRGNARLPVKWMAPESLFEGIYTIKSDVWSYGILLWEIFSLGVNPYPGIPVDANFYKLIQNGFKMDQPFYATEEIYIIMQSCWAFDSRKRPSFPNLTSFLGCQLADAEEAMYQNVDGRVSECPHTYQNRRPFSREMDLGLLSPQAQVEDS

MV4-11 [7] = experiment: Induction of apoptosis in human MV4-11 cells assessed as necrotic cells at 5 x GI50 concentration incubated for 48 hrs by annexin V-FITC and propidium iodide staining based flow cytometry (reference value: 0.45 %); format: functional
U-937 [8] = experiment: Induction of apoptosis in human U937 cells assessed as early apoptotic cells at 5 x GI50 concentration incubated for 48 hrs by annexin V-FITC staining based flow cytometry (reference value: 2.78%); format: functional
U-937 [9] = experiment: Induction of apoptosis in human U937 cells assessed as early apoptotic cells at 10 x GI50 concentration incubated for 24 hrs by annexin V-FITC and propidium iodide staining based flow cytometry (reference value: 1.81 %); format: functional
MV4-11 [10] = experiment: Induction of apoptosis in human MV4-11 cells assessed as early apoptotic cells at 1 x GI50 concentration incubated for 24 hrs by annexin V-FITC and propidium iodide staining based flow cytometry (reference value: 2.12 %); format: functional
MV4-11 [11] = experiment: Induction of apoptosis in human MV4-11 cells assessed as necrotic cells at 1 x GI50 concentration incubated for 24 hrs by annexin V-FITC and propidium iodide staining based flow cytometry (reference value: 0.75 %); format: functional
U-937 [12] = experiment: Induction of apoptosis in human U937 cells assessed as viable cells at 5 x GI50 concentration incubated for 48 hrs by annexin V-FITC staining based flow cytometry (reference value: 86.25 %); format: functional
MV4-11 [13] = experiment: Induction of apoptosis in human MV4-11 cells assessed as early apoptotic cells at 10 x GI50 concentration incubated for 48 hrs by annexin V-FITC and propidium iodide staining based flow cytometry (reference value: 1.08 %); format: functional
U-937 [14] = experiment: Induction of apoptosis in human U937 cells assessed as early apoptotic cells at 5 x GI50 concentration incubated for 24 hrs by annexin V-FITC and propidium iodide staining based flow cytometry (Rvb =1.81 %); format: functional
MV4-11 [15] = experiment: Induction of apoptosis in human MV4-11 cells assessed as late apoptotic cells at 5 x GI50 concentration incubated for 24 hrs by annexin V-FITC and propidium iodide staining based flow cytometry (reference value: 12.45 %); format: functional
[16] = target: Receptor-type tyrosine-protein kinase FLT3 (Homo sapiens) (UniProt P36888); experiment: Inhibition of FLT3-mediated signalling pathway in human U-937 cells assessed as inhibition of ERK phosphorylation upto 20 x GI50 concentration incubated for 6 hrs by western blot analysis; format: cell-based
Receptor-type tyrosine-protein kinase FLT3 (Homo sapiens), sequence (P36888 whole entry): as the sequence (P36888 whole entry, looked up, stated change not applied) above
Summary of the method: (§2)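 Cells lysed in phosphate lysis buffer with protease inhibitors and protein quantified. Western blots probed phospho and total STAT5, AKT, ERK, S6RP and eIF4E, plus full-length and cleaved PARP and caspase-3, with β-actin as loading control. At least two independent experiments.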

[17] = target: Receptor-type tyrosine-protein kinase FLT3 (Homo sapiens) (UniProt P36888); experiment: Inhibition of FLT3-mediated signalling pathway in human MV4-11 cells assessed as inhibition of AKT phosphorylation upto 20 x GI50 concentration incubated for 6 hrs by western blot analysis; format: cell-based; summary of the method: as §2
U-937 [18] = experiment: Induction of apoptosis in human U937 cells assessed as viable cells at 1 x GI50 concentration incubated for 24 hrs by annexin V-FITC and propidium iodide staining based flow cytometry (reference value: 86.80 %); format: functional
MV4-11 [19] = experiment: Antiproliferative activity against human MV4-11 cells incubated for 72 hrs by resazurin assay; format: functional; summary of the method: as §1
U-937 [20] = experiment: Induction of apoptosis in human U937 cells assessed as late apoptotic cells at 5 x GI50 concentration incubated for 24 hrs by annexin V-FITC and propidium iodide staining based flow cytometry (Rvb =10.30 %); format: functional
THP-1 = experiment: Antiproliferative activity against human THP-1 cells harboring wild type FLT3 assessed as reduction in cell viability after 72 hrs by resazurin assay; format: functional; summary of the method: as §1
U-937 [21] = experiment: Induction of apoptosis in human U937 cells assessed as early apoptotic cells at 20 x GI50 concentration incubated for 48 hrs by annexin V-FITC staining based flow cytometry (reference value: 2.78 %); format: functional
U-937 [22] = experiment: Induction of apoptosis in human U937 cells assessed as necrotic cells at 5 x GI50 concentration incubated for 24 hrs by annexin V-FITC and propidium iodide staining based flow cytometry (reference value: 1.10 %); format: functional
[23] = target: Receptor-type tyrosine-protein kinase FLT3 (Homo sapiens) (UniProt P36888); experiment: Inhibition of FLT3-mediated signalling pathway in human MV4-11 cells assessed as increase in cleaved PARP expression upto 20 x GI50 concentration incubated for 6 hrs by western blot analysis; format: cell-based; summary of the method: as §2
[24] = target: Receptor-type tyrosine-protein kinase FLT3 (Homo sapiens) (UniProt P36888); experiment: Inhibition of FLT3-mediated signalling pathway in human U-937 cells assessed as inhibition of S6RP phosphorylation upto 20 x GI50 concentration incubated for 6 hrs by western blot analysis; format: cell-based; summary of the method: as §2
MV4-11 [25] = experiment: Induction of apoptosis in human MV4-11 cells assessed as viable cells at 5 x GI50 concentration incubated for 48 hrs by annexin V-FITC and propidium iodide staining based flow cytometry (reference value: 91.87 %); format: functional
MV4-11 [26] = experiment: Induction of apoptosis in human MV4-11 cells assessed as early apoptotic cells at 20 x GI50 concentration incubated for 48 hrs by annexin V-FITC and propidium iodide staining based flow cytometry (reference value: 1.08 %); format: functional
[27] = target: Receptor-type tyrosine-protein kinase FLT3 (Homo sapiens) (UniProt P36888); experiment: Inhibition of FLT3-mediated signalling pathway in human MV4-11 cells assessed as inhibition of STAT5 phosphorylation upto 20 x GI50 concentration incubated for 6 hrs by western blot analysis; format: cell-based; summary of the method: as §2
MV4-11 [28] = experiment: Induction of apoptosis in human MV4-11 cells assessed as early apoptotic cells at 1 x GI50 concentration incubated for 48 hrs by annexin V-FITC and propidium iodide staining based flow cytometry (reference value: 1.08 %); format: functional

CC(=O)N1CCN(c2ccc(Nc3nccc(-c4cn(C)c5ncccc45)n3)cc2)CC1
Activity (MV4-11 [1]): 72.29%
GI50 (U-937 [2]): > 10 µM
GI50 (K562): > 10 µM
Activity (U-937 [3]): 1.4%
Activity (MV4-11 [4]): 0.8%
Activity (U-937 [5]): 83.36%
Ki [6]: 0.002 µM
Activity (MV4-11 [7]): 0.86%
Activity (U-937 [8]): 2.55%
Activity (U-937 [9]): 2.48%
Activity (MV4-11 [10]): 2.16%
Activity (MV4-11 [11]): 1.74%
Activity (U-937 [12]): 88.11%
Activity (MV4-11 [13]): 2.72%
Activity (U-937 [14]): 2.15%
Activity (MV4-11 [15]): 16.42%
inhibition [16]: Active
inhibition [17]: Active
Activity (U-937 [18]): 88.19%
GI50 (MV4-11 [19]): 0.074 µM
Activity (U-937 [20]): 9.79%
GI50 (THP-1): 7.72 µM
Activity (U-937 [21]): 3.44%
Activity (U-937 [22]): 1.7%
Activity [23]: Active
inhibition [24]: Active
Activity (MV4-11 [25]): 86.83%
Activity (MV4-11 [26]): 2.17%
inhibition [27]: Active
Activity (MV4-11 [28]): 2.99%
